molecular target: Phosphatidylinositol 3-kinase regulatory subunit alpha/4,5-bisphosphate 3-kinase catalytic subunit beta isoform (Homo sapiens, UniProt P27986+P42338); assay: Inhibition of recombinant human full-length N-terminal His6-tagged p110beta/human recombinant full-length untagged p85alpha expressed in baculovirus infected Sf21 insect cells using PIP2 as substrate after 30 mins in presence of ATP at 2xKm concentration by TR-FRET assay
In short: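 Class I PI3K isoforms assayed in vitro for kinase inhibition with ATP at 2Km steady-state concentration; IC50 values averaged over at least 2 determinations.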

Sequence of Phosphatidylinositol 3-kinase regulatory subunit alpha/4,5-bisphosphate 3-kinase catalytic subunit beta isoform (P27986 whole entry, canonical isoform): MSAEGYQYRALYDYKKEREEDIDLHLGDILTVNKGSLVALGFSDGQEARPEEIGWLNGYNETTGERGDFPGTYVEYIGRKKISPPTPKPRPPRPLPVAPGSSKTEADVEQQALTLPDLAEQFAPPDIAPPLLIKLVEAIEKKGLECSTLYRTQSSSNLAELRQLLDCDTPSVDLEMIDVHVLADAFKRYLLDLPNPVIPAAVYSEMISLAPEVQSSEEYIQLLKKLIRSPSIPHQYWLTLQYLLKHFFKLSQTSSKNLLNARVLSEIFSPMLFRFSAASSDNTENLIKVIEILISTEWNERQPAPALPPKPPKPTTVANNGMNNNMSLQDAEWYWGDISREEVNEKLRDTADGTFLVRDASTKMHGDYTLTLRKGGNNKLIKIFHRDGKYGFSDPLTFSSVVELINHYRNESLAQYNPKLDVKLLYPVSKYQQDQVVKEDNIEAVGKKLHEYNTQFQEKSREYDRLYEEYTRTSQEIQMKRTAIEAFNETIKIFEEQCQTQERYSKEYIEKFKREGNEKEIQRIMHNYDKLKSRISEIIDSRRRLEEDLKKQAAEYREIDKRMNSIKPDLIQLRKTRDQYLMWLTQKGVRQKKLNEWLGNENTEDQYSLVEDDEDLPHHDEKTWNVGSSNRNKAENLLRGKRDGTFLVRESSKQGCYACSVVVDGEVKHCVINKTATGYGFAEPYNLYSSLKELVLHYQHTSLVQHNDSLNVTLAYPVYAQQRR
Sequence of Phosphatidylinositol 3-kinase regulatory subunit alpha/4,5-bisphosphate 3-kinase catalytic subunit beta isoform (P42338 whole entry, canonical isoform): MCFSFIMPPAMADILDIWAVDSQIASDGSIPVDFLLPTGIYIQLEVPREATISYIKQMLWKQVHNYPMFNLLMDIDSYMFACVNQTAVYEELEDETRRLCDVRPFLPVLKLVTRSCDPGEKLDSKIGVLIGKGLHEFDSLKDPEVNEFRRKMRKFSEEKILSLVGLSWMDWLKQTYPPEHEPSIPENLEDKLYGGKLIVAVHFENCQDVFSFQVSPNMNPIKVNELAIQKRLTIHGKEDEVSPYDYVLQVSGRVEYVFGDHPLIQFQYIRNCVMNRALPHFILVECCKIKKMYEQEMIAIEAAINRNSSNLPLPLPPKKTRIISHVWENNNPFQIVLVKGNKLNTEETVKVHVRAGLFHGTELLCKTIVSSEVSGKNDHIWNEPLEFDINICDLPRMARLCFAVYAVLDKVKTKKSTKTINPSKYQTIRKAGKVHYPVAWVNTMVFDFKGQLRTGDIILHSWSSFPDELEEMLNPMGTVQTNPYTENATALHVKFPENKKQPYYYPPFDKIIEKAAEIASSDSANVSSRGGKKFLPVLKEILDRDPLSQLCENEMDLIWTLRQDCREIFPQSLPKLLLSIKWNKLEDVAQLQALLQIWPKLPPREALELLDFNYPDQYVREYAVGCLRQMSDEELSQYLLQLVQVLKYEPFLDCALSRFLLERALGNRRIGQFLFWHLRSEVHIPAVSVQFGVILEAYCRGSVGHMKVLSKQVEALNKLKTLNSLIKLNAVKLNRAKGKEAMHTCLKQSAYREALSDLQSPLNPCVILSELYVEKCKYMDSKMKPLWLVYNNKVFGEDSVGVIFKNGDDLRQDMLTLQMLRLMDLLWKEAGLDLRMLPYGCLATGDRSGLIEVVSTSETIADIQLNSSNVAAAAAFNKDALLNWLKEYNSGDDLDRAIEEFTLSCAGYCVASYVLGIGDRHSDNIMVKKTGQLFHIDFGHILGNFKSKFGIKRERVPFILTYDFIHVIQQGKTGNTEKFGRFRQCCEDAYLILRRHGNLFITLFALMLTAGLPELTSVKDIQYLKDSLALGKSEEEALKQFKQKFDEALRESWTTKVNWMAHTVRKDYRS

Compound	IC50
Cc1nc2c(-c3nnc[nH]3)cc(-c3ccnc(C(F)F)c3)cc2n1-c1ccnc2c(F)ccc(F)c12 [US10227350, Compound 43]	30 nM
Cc1nc2c(-c3nnc[nH]3)cc(-c3ccnc(Cl)c3)cc2n1-c1ccnc2c(F)ccc(F)c12 [US10227350, Compound 158]	7 nM
Cc1nc2c(-c3nnc[nH]3)cc(-c3ccnc(N)c3Cl)cc2n1-c1ccnc2c(F)ccc(F)c12 [US10227350, Compound 91]	19 nM
Cc1nc2c(-c3nnc[nH]3)cc(-c3ccnc(C#N)c3)cc2n1-c1ccnc2c(F)ccc(F)c12 [US10227350, Compound 113]	4 nM
CNc1nccc(-c2cc(-c3nnc[nH]3)c3nc(C)n(-c4ccnc5c(F)ccc(F)c45)c3c2)c1F [US10227350, Compound 77]	1400 nM
Cc1nccc(-c2cc(-c3nnc[nH]3)c3nc(C)n(-c4ccnc5c(F)ccc(F)c45)c3c2)n1 [US10227350, Compound 156]	12 nM

The next lines start with the values.

IC50	Compound
341 nM	Cc1cc(-c2cc(-c3nnc[nH]3)c3nc(C)n(-c4ccnc5c(F)ccc(F)c45)c3c2)cc(N)n1 [US10227350, Compound 90]
62 nM	Cc1cc(-c2cc(-c3nnc[nH]3)c3nc(C)n(-c4ccnc5c(F)ccc(F)c45)c3c2)ncn1 [US10227350, Compound 155]
5 nM	Clc1cccc2c(-n3cnc4c(-c5nnc[nH]5)cc(-c5ccncc5)cc43)ccnc12
6 nM	Cc1nc2c(-c3nnc[nH]3)cc(-c3ccncc3)cc2n1-c1ccnc2c(F)ccc(F)c12 [US10227350, Compound 140]
3 nM	Clc1cccc2c(-n3cnc4c(-c5nnc[nH]5)cc(N5CCOCC5)cc43)ccnc12 [US10214519, Example 111]
50 nM	Cc1nc2c(-c3nnc[nH]3)cc(-c3cc(N)ncc3F)cc2n1-c1ccnc2c(F)ccc(F)c12 [US10227350, Compound 76]
10 nM	Cc1nc2c(-c3nnc[nH]3)cc(-c3ccnc(N)c3)cc2n1-c1ccnc2c(F)ccc(F)c12 [US10227350, Compound 104]
321 nM	Cc1nc2c(-c3nnc[nH]3)cc(-c3c(F)cnc(N)c3F)cc2n1-c1ccnc2c(F)ccc(F)c12 [US10227350, Compound 100]

— BindingDB's records for doi:10.1021/acsmedchemlett.0c00095 (Gilead Sciences, 2020)
